Results published in ChEMBL document CHEMBL2321812 (J Med Chem, 2013).
Activity calls are given as the source filed them. The rule behind the calls is not given here.

What was measured:
[1] = Half life in human liver microsomes; format: ADME, Microsome
[2] = molecular target: T1, Poly [ADP-ribose] polymerase tankyrase-2 (Homo sapiens, UniProt Q9H2K2); assay: Inhibition of TNKS2 (unknown origin) by NAD+-dependent autopoly(ADP ribosyl)lation assay
T1 sequence (Q9H2K2 whole entry): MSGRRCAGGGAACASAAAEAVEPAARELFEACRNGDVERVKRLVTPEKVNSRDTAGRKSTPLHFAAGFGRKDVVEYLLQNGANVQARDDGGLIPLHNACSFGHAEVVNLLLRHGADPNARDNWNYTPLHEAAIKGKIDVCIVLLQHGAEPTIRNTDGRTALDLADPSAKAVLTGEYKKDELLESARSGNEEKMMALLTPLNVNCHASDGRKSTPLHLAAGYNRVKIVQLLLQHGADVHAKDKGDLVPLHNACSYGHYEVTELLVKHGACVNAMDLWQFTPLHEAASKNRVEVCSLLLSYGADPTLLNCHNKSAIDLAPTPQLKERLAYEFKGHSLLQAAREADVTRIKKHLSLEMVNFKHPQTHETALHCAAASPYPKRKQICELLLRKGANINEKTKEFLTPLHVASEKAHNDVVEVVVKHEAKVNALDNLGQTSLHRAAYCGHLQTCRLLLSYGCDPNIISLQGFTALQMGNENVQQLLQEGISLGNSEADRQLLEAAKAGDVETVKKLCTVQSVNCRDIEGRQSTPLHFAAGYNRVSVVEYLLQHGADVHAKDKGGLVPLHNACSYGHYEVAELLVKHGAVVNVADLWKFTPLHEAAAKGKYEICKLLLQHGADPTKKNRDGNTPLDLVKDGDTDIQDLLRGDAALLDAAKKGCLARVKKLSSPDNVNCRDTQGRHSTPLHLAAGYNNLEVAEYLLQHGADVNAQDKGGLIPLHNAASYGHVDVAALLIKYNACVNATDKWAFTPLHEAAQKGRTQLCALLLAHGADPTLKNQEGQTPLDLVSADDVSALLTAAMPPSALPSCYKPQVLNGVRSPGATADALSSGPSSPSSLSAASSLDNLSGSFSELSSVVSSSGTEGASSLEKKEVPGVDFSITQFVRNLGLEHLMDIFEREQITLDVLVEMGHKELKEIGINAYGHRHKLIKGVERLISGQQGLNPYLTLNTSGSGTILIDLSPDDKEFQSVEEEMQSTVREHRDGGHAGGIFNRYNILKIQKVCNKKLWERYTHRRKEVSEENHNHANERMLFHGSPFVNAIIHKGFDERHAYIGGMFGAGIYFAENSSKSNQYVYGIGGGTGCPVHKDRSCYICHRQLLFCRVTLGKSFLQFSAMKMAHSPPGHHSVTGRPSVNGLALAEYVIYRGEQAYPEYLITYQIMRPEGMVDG

Tankyrase 1/2 = molecular target: T2, Tankyrase 1/2 (Homo sapiens, UniProt Q9H2K2+O95271); assay: Inhibition of TNKS1/2 in HEK293 cells assessed as inhibition of Wnt/beta-catenin pathway after 24 hrs by luciferase reporter gene assay; format: cell-based
T2 sequence (Q9H2K2 whole entry): T1 sequence (Q9H2K2 whole entry)
T2 sequence (O95271 whole entry): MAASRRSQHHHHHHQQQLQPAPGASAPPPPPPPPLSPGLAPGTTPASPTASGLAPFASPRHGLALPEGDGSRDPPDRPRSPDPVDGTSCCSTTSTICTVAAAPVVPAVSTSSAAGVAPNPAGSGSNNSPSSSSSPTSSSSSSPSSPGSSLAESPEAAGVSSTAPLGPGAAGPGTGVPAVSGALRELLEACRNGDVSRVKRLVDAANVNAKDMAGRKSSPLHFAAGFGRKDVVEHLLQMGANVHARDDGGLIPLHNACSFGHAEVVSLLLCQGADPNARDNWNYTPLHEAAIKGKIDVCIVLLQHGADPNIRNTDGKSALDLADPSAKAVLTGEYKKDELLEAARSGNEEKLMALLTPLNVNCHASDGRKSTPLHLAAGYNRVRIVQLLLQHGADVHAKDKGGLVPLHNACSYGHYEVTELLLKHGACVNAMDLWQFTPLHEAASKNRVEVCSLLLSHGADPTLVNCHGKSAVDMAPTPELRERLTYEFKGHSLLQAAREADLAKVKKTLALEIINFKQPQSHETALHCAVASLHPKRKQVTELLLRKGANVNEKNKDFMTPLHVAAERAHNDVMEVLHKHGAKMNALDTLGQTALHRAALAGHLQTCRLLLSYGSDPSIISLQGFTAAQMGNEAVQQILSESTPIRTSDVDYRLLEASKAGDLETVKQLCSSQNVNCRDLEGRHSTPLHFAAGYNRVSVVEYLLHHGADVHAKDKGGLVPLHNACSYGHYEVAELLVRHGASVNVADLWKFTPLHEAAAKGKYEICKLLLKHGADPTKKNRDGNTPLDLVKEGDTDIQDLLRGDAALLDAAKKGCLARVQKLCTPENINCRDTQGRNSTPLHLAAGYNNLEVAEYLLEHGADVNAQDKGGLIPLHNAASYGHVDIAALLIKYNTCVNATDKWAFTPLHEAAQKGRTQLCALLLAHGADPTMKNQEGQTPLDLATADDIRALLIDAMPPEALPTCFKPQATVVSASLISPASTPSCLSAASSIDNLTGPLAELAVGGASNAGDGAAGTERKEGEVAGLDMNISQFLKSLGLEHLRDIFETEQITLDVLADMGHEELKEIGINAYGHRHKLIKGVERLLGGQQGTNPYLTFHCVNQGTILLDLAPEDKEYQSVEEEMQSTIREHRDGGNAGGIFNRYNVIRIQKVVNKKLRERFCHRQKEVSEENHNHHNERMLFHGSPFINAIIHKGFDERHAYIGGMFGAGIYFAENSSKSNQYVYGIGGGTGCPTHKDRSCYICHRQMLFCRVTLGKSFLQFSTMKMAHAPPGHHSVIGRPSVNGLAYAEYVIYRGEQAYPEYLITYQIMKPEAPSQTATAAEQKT

[3] = molecular target: Tankyrase 1/2 (Homo sapiens) (UniProt Q9H2K2+O95271); assay: Inhibition of TNKS1/2 in HEK293 cells assessed as inhibition of Wnt/[…] pathway at 10 uM after 24 hrs by luciferase reporter gene assay; format: cell-based
Outline: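 ST-Luc/Ren HEK293 cells (stable SuperTOP-Flash, 7× TCF sites) were seeded at 40,000 per well on poly-L-lysine. After 24 h, cells got compound for 24 h in 50% Wnt3a-conditioned medium from L Wnt3a cells. Lysates were read for firefly and Renilla luciferase by dual-luciferase luminescence.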

SMILES | half-life [1] [min] | IC50 (Tankyrase 1/2) [µM] | other results
COc1ccc(-n2c(NCc3nc(-c4ccc(C)cc4)no3)nnc2-c2ccncc2)cc1 | 6.5 | > 10 | IC50 [2]: > 10 µM
Cc1ccc(-c2noc(CSc3ncc(-c4ccncc4)n3-c3ccccc3C)n2)cc1 |  | > 10 | 
Cc1cc2nc(CSc3nnc(-c4ccncc4)n3-c3ccccc3Cl)cc(=O)n2cc1C | 7 |  | 
NCCCOCCCOc1cccc(-c2noc(CSc3nnc(-c4ccncc4)n3-c3ccccc3Cl)n2)c1 |  | 3.92 | 
N#Cc1ccc(-c2nnc(CSc3nnc(-c4ccncc4)n3-c3ccncc3Cl)o2)cc1 |  |  | inhibition [3]: inactive
COc1ccc(-n2c(OCc3nc(-c4ccc(C)cc4)no3)nnc2-c2ccncc2)cc1 |  | > 10 | IC50 [2]: > 10 µM
COc1ccc(-n2c(SCc3nc(-c4ccc(C)cc4)no3)nnc2-c2ccncc2)cc1 | 3 | 1.01 | IC50 [2]: 0.46 µM

Continued, in another order:

half-life [1] [min] | IC50 (Tankyrase 1/2) [µM] | SMILES | other results
4 |  | CS(=O)(=O)c1ccc(-c2nnc(SCc3nnc(-c4ccc(Cl)cc4)o3)n2-c2ccccc2Cl)nc1 | 
2.4 |  | N#Cc1ccc(-c2nnc(CSc3nnc(-c4ccncc4)n3-c3ccccc3Cl)o2)cc1 | 
7 |  | Cc1ccc(-c2nnc(CCc3nnc(-c4ccncc4)n3-c3ccccc3Cl)o2)cc1 | 
 | 4.5 | Cc1nnc(SCc2nnc(-c3ccc(Cl)cc3)o2)n1-c1ccccc1Cl | 
128 |  | Oc1cc(-c2nnc(/C=C/c3nnc(-c4ccc(F)cc4)n3-c3ccccc3Cl)o2)ccn1 | 
37 |  | COc1cc(-c2nnc(/C=C/c3nnc(-c4ccc(S(C)(=O)=O)cn4)n3-c3ccccc3Cl)o2)ccn1 | 
